# Assay results as given in ChEMBL document CHEMBL1649165, “Activity profile in vitro of micafungin against Spanish clinical isolates of common and emerging species of yeasts and molds” (2009).
# What was measured:
# Format in all cases: functional
# Trichosporon ovoides = experiment: Antimicrobial activity against Trichosporon ovoides by broth microdilution method
# Method in brief: (§1)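 Nonfermentative yeast clinical isolates (Rhodotorula, Trichosporon) tested by broth microdilution. The EUCAST yeast recommendations were followed strictly, with one minor modification to improve growth. MIC was read as the endpoint.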
# Pichia norvegensis = experiment: Antimicrobial activity against Candida norvegensis by broth microdilution method
# Method in brief: (§2)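 Clinical isolates from human patients, tested by broth microdilution using the AFST-EUCAST reference procedure for fermentative yeasts. The MIC was read per that reference method.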
# Clavispora lusitaniae = experiment: Antimicrobial activity against Candida lusitaniae by broth microdilution method; method in brief: as §2
# Kluyveromyces marxianus = experiment: Antimicrobial activity against Candida kefyr by broth microdilution method; method in brief: as §2
# Pichia kudriavzevii = experiment: Antimicrobial activity against Candida krusei by broth microdilution method; method in brief: as §2
# Candida orthopsilosis = experiment: Antimicrobial activity against Candida orthopsilosis by broth microdilution method; details: Lodderomyces orthopsilosis; method in brief: as §2
# Trichosporon domesticum = experiment: Antimicrobial activity against Trichosporon mycotoxinivorans by broth microdilution method; details: Apiotrichum domesticum
# Method in brief: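 Spanish human clinical isolates were tested as nonfermentative yeasts by broth microdilution. The method strictly followed the EUCAST recommendations, with a minor modification to improve growth, and the read-out was the MIC.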
# Saccharomyces cerevisiae = experiment: Antimicrobial activity against Saccharomyces cerevisiae by broth microdilution method
# Yarrowia lipolytica = experiment: Antimicrobial activity against Yarrowia lipolytica by broth microdilution method
# Torulaspora delbrueckii = experiment: Antimicrobial activity against Candida coliculosa by broth microdilution method; method in brief: as §2
# Candida tropicalis = experiment: Antimicrobial activity against Candida tropicalis by broth microdilution method; method in brief: as §2
# Debaryomyces hansenii = experiment: Antimicrobial activity against Candida famata by broth microdilution method; method in brief: as §2
# Trichosporon asahii = experiment: Antimicrobial activity against Trichosporon asahii by broth microdilution method; method in brief: as §1
# Ustilago = experiment: Antimicrobial activity against Ustilago spp by broth microdilution method
# Naganishia albida = experiment: Antimicrobial activity against Cryptococcus albidus by broth microdilution method
# Method in brief: (§3)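 Clinical isolates of nonfermentative yeasts, tested by broth microdilution following EUCAST recommendations. The only change from that method was a minor modification to improve growth.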
# Papiliotrema laurentii = experiment: Antimicrobial activity against Cryptococcus laurentii by broth microdilution method; method in brief: as §3
# Magnusiomyces capitatus = experiment: Antimicrobial activity against Dipodascus capitatus by broth microdilution method
# Trichosporon dermatis = experiment: Antimicrobial activity against Trichosporon dermatis by broth microdilution method; details: Cutaneotrichosporon dermatis; method in brief: as §1
# Candida metapsilosis = experiment: Antimicrobial activity against Candida metapsilosis by broth microdilution method; details: Lodderomyces metapsilosis; method in brief: as §2
# Nakaseomyces glabratus = experiment: Antimicrobial activity against Candida glabrata by broth microdilution method; method in brief: as §2
# Diutina rugosa = experiment: Antimicrobial activity against Candida rugosa by broth microdilution method; method in brief: as §2
# Candida parapsilosis = experiment: Antimicrobial activity against Candida parapsilosis by broth microdilution method; details: Lodderomyces parapsilosis; method in brief: as §2
# Trichosporon inkin = experiment: Antimicrobial activity against Trichosporon inkin by broth microdilution method; method in brief: as §1
# Geotrichum candidum = experiment: Antimicrobial activity against Galactomyces geotrichum by broth microdilution method
# Rhodotorula glutinis = experiment: Antimicrobial activity against Rhodotorula glutinis by broth microdilution method; method in brief: as §1
# [Candida] zeylanoides = Antimicrobial activity against Candida zeylanoides by broth microdilution method; details: Dujonia zeylanoides; method in brief: as §2
# Candida albicans = experiment: Antimicrobial activity against Candida albicans by broth microdilution method; method in brief: as §2
# Wickerhamomyces anomalus = experiment: Antimicrobial activity against Candida pelliculosa by broth microdilution method; details: Hansenula anomala; method in brief: as §2
# [Candida] inconspicua = Antimicrobial activity against Candida inconspicua by broth microdilution method; details: Pichia inconspicua; method in brief: as §2
# [1] = system: Cryptococcus deneoformans; experiment: Antimicrobial activity against Cryptococcus neoformans var. neoformans by broth microdilution method; method in brief: as §3
# Rhodotorula mucilaginosa = experiment: Antimicrobial activity against Rhodotorula mucilaginosa by broth microdilution method; method in brief: as §1
# [2] = system: Kazachstania pintolopesii; experiment: Antimicrobial activity against Candida pintolopesii by broth microdilution method; details: Arxiozyma pintolopesii; method in brief: as §2
# [3] = system: Meyerozyma guilliermondii; experiment: Antimicrobial activity against Candida guilliermondii by broth microdilution method; method in brief: as §2
# [Candida] intermedia = Antimicrobial activity against Candida intermedia by broth microdilution method; details: Sungouiella intermedia; method in brief: as §2
# Trichosporon = experiment: Antimicrobial activity against Trichosporon spp. by broth microdilution method; method in brief: as §1
# Trichosporon jirovecii = experiment: Antimicrobial activity against Trichosporon jirovecii by broth microdilution method; details: Cutaneotrichosporon jirovecii; method in brief: as §1
smiles,measurement,setting,value
Nc1nc(=O)[nH]cc1F [FLUCYTOSINE],MIC50,Trichosporon ovoides,16 µg/mL
same,MIC90,Trichosporon ovoides,> 64 µg/mL
same,MIC50,Pichia norvegensis,0.25 µg/mL
same,MIC90,Pichia norvegensis,16 µg/mL
same,MIC50,Clavispora lusitaniae,0.12 µg/mL
same,MIC90,Clavispora lusitaniae,16 µg/mL
same,MIC50,Kluyveromyces marxianus,0.5 µg/mL
same,MIC90,Kluyveromyces marxianus,4 µg/mL
same,MIC50,Pichia kudriavzevii,4 µg/mL
same,MIC90,Pichia kudriavzevii,8 µg/mL
same,MIC50,Candida orthopsilosis,0.25 µg/mL
same,MIC90,Candida orthopsilosis,16 µg/mL
same,MIC50,Trichosporon domesticum,16 µg/mL
same,MIC90,Trichosporon domesticum,> 64 µg/mL
same,MIC50,Saccharomyces cerevisiae,0.12 µg/mL
same,MIC90,Saccharomyces cerevisiae,0.5 µg/mL
same,MIC50,Yarrowia lipolytica,> 64 µg/mL
same,MIC90,Yarrowia lipolytica,> 64 µg/mL
same,MIC50,Torulaspora delbrueckii,0.25 µg/mL
same,MIC90,Torulaspora delbrueckii,16 µg/mL
same,MIC50,Candida tropicalis,0.12 µg/mL
same,MIC90,Candida tropicalis,0.25 µg/mL
same,MIC50,Debaryomyces hansenii,0.25 µg/mL
same,MIC90,Debaryomyces hansenii,16 µg/mL
same,MIC50,Trichosporon asahii,32 µg/mL
same,MIC90,Trichosporon asahii,> 64 µg/mL
same,MIC50,Ustilago,16 µg/mL
same,MIC90,Ustilago,> 64 µg/mL
same,MIC50,Naganishia albida,16 µg/mL
same,MIC90,Naganishia albida,> 64 µg/mL
same,MIC50,Papiliotrema laurentii,16 µg/mL
same,MIC90,Papiliotrema laurentii,> 64 µg/mL
same,MIC50,Magnusiomyces capitatus,0.12 µg/mL
same,MIC90,Magnusiomyces capitatus,1 µg/mL
same,MIC50,Trichosporon dermatis,16 µg/mL
same,MIC90,Trichosporon dermatis,> 64 µg/mL
same,MIC50,Candida metapsilosis,0.25 µg/mL
same,MIC90,Candida metapsilosis,16 µg/mL
same,MIC50,Nakaseomyces glabratus,0.12 µg/mL
same,MIC90,Nakaseomyces glabratus,0.25 µg/mL
same,MIC50,Diutina rugosa,0.25 µg/mL
same,MIC90,Diutina rugosa,16 µg/mL
same,MIC50,Candida parapsilosis,0.12 µg/mL
same,MIC90,Candida parapsilosis,0.25 µg/mL
same,MIC50,Trichosporon inkin,64 µg/mL
same,MIC90,Trichosporon inkin,> 64 µg/mL
same,MIC50,Geotrichum candidum,0.12 µg/mL
same,MIC90,Geotrichum candidum,0.25 µg/mL
same,MIC50,Rhodotorula glutinis,16 µg/mL
same,MIC90,Rhodotorula glutinis,> 64 µg/mL
same,MIC50,[Candida] zeylanoides,0.25 µg/mL
same,MIC90,[Candida] zeylanoides,16 µg/mL
same,MIC50,Candida albicans,0.12 µg/mL
same,MIC90,Candida albicans,0.5 µg/mL
same,MIC50,Wickerhamomyces anomalus,0.25 µg/mL
same,MIC90,Wickerhamomyces anomalus,16 µg/mL
same,MIC50,[Candida] inconspicua,0.25 µg/mL
same,MIC90,[Candida] inconspicua,16 µg/mL
same,MIC50,[1],16 µg/mL
same,MIC90,[1],32 µg/mL
same,MIC50,Rhodotorula mucilaginosa,0.25 µg/mL
same,MIC90,Rhodotorula mucilaginosa,1 µg/mL
same,MIC50,[2],0.25 µg/mL
same,MIC90,[2],16 µg/mL
same,MIC50,[3],0.12 µg/mL
same,MIC90,[3],0.25 µg/mL
same,MIC50,[Candida] intermedia,0.25 µg/mL
same,MIC90,[Candida] intermedia,16 µg/mL
same,MIC50,Trichosporon,16 µg/mL
same,MIC90,Trichosporon,> 64 µg/mL
same,MIC50,Trichosporon jirovecii,16 µg/mL
same,MIC90,Trichosporon jirovecii,> 64 µg/mL
